Test results reported in ChEMBL document CHEMBL4689842, “EUbOPEN Chemogenomics Library wave 1” (2021).

System: U2OS
Experiment: Multiplex assay against U2OS
Assay type: toxicity, cell-based
Details: human
How it was run: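 Values for tubulin, mitochondrial-mass and membrane-permeability phenotypes are per cents of cells with healthy nuclei. These cells were identified by CellPathfinder machine-learning gating of live cells that had been stained at seeding with Hoechst33342, BioTracker Green Microtubule Cytoskeleton Dye, MitoTracker Red and Annexin V Alexa Fluor 680 and imaged on a CQ1 microscope at 37°C and 5% CO2 after compound addition. The gating first set Hoechst high-intensity objects apart from normal cells, then split normal cells into healthy, pyknosed or fragmented nuclei, and pyknosed cells into mitotic or apoptotic.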

[1] = 12 h, 1 µM, compound concentration 1 uM, replicate 1
[2] = 12 h, 1 µM, compound concentration 1 uM, replicate 2
[3] = 12 h, 10 µM, compound concentration 10 uM, replicate 1
[4] = 12 h, 10 µM, compound concentration 10 uM, replicate 2
[5] = 24 h, 1 µM, compound concentration 1 uM, replicate 1
[6] = 24 h, 1 µM, compound concentration 1 uM, replicate 2
[7] = 24 h, 10 µM, compound concentration 10 uM, replicate 1
[8] = 24 h, 10 µM, compound concentration 10 uM, replicate 2
[9] = 48 h, 1 µM, compound concentration 1 uM, replicate 1
[10] = 48 h, 1 µM, compound concentration 1 uM, replicate 2
[11] = 48 h, 10 µM, compound concentration 10 uM, replicate 1
[12] = 48 h, 10 µM, compound concentration 10 uM, replicate 2

SMILES: COc1ncc(-c2ccc3nccc(-c4ccnnc4)c3c2)cc1NS(=O)(=O)c1ccc(F)cc1F [OMIPALISIB]
- Population Apoptotic (%) [1]: 65%
- Population Fragmented Nuclei (%) [1]: 13%
- Population Healthy Nuclei (%) [1]: 67%
- Population Hoechst High Intensity Objects (%) [1]: 4%
- Population Membrane Permeable-Phenotype (%) [1]: 6%
- Population Mitochondria Different-Phenotype (%) [1]: 3%
- Population Mitotic Cells (%) [1]: 34%
- Population Normal (%) [1]: 95%
- Population Pyknosed Nuclei (%) [1]: 18%
- Population Tubulin-Different-Phenotype (%) [1]: 9%
- Total Cell Count [1]: 135
- Population Apoptotic (%) [2]: 50%
- Population Fragmented Nuclei (%) [2]: 46%
- Population Healthy Nuclei (%) [2]: 42%
- Population Hoechst High Intensity Objects (%) [2]: 7%
- Population Membrane Permeable-Phenotype (%) [2]: 16%
- Population Mitochondria Different-Phenotype (%) [2]: 16%
- Population Mitotic Cells (%) [2]: 50%
- Population Normal (%) [2]: 92%
- Population Pyknosed Nuclei (%) [2]: 11%
- Population Tubulin-Different-Phenotype (%) [2]: 23%
- Total Cell Count [2]: 51
- Population Apoptotic (%) [3]: 58%
- Population Fragmented Nuclei (%) [3]: 28%
- Population Healthy Nuclei (%) [3]: 37%
- Population Hoechst High Intensity Objects (%) [3]: 6%
- Population Membrane Permeable-Phenotype (%) [3]: 14%
- Population Mitochondria Different-Phenotype (%) [3]: 15%
- Population Mitotic Cells (%) [3]: 41%
- Population Normal (%) [3]: 93%
- Population Pyknosed Nuclei (%) [3]: 33%
- Population Tubulin-Different-Phenotype (%) [3]: 15%
- Total Cell Count [3]: 150
- Population Apoptotic (%) [4]: 65%
- Population Fragmented Nuclei (%) [4]: 33%
- Population Healthy Nuclei (%) [4]: 27%
- Population Hoechst High Intensity Objects (%) [4]: 7%
- Population Membrane Permeable-Phenotype (%) [4]: 11%
- Population Mitochondria Different-Phenotype (%) [4]: 16%
- Population Mitotic Cells (%) [4]: 34%
- Population Normal (%) [4]: 92%
- Population Pyknosed Nuclei (%) [4]: 39%
- Population Tubulin-Different-Phenotype (%) [4]: 22%
- Total Cell Count [4]: 77
- Population Apoptotic (%) [5]: 62%
- Population Fragmented Nuclei (%) [5]: 19%
- Population Healthy Nuclei (%) [5]: 61%
- Population Hoechst High Intensity Objects (%) [5]: 9%
- Population Membrane Permeable-Phenotype (%) [5]: 5%
- Population Mitochondria Different-Phenotype (%) [5]: 4%
- Population Mitotic Cells (%) [5]: 37%
- Population Normal (%) [5]: 90%
- Population Pyknosed Nuclei (%) [5]: 18%
- Population Tubulin-Different-Phenotype (%) [5]: 14%
- Total Cell Count [5]: 135
- Population Apoptotic (%) [6]: 33%
- Population Fragmented Nuclei (%) [6]: 43%
- Population Healthy Nuclei (%) [6]: 40%
- Population Hoechst High Intensity Objects (%) [6]: 11%
- Population Membrane Permeable-Phenotype (%) [6]: 24%
- Population Mitochondria Different-Phenotype (%) [6]: 17%
- Population Mitotic Cells (%) [6]: 66%
- Population Normal (%) [6]: 88%
- Population Pyknosed Nuclei (%) [6]: 16%
- Population Tubulin-Different-Phenotype (%) [6]: 37%
- Total Cell Count [6]: 50
- Population Apoptotic (%) [7]: 70%
- Population Fragmented Nuclei (%) [7]: 36%
- Population Healthy Nuclei (%) [7]: 25%
- Population Membrane Permeable-Phenotype (%) [7]: 17%
- Population Mitochondria Different-Phenotype (%) [7]: 25%
- Population Mitotic Cells (%) [7]: 29%
- Population Pyknosed Nuclei (%) [7]: 38%
- Population Tubulin-Different-Phenotype (%) [7]: 17%
- Total Cell Count [7]: 170
- Population Apoptotic (%) [8]: 80%
- Population Fragmented Nuclei (%) [8]: 27%
- Population Healthy Nuclei (%) [8]: 22%
- Population Hoechst High Intensity Objects (%) [8]: 11%
- Population Membrane Permeable-Phenotype (%) [8]: 35%
- Population Mitochondria Different-Phenotype (%) [8]: 28%
- Population Mitotic Cells (%) [8]: 20%
- Population Normal (%) [8]: 88%
- Population Pyknosed Nuclei (%) [8]: 49%
- Population Tubulin-Different-Phenotype (%) [8]: 42%
- Total Cell Count [8]: 81
- Population Apoptotic (%) [9]: 59%
- Population Fragmented Nuclei (%) [9]: 23%
- Population Healthy Nuclei (%) [9]: 50%
- Population Hoechst High Intensity Objects (%) [9]: 12%
- Population Membrane Permeable-Phenotype (%) [9]: 7%
- Population Mitochondria Different-Phenotype (%) [9]: 6%
- Population Mitotic Cells (%) [9]: 40%
- Population Normal (%) [9]: 87%
- Population Pyknosed Nuclei (%) [9]: 26%
- Population Tubulin-Different-Phenotype (%) [9]: 16%
- Total Cell Count [9]: 142
- Population Apoptotic (%) [10]: 47%
- Population Fragmented Nuclei (%) [10]: 43%
- Population Healthy Nuclei (%) [10]: 32%
- Population Hoechst High Intensity Objects (%) [10]: 15%
- Population Membrane Permeable-Phenotype (%) [10]: 39%
- Population Mitochondria Different-Phenotype (%) [10]: 43%
- Population Mitotic Cells (%) [10]: 52%
- Population Normal (%) [10]: 84%
- Population Pyknosed Nuclei (%) [10]: 23%
- Population Tubulin-Different-Phenotype (%) [10]: 56%
- Total Cell Count [10]: 59
- Population Apoptotic (%) [11]: 83%
- Population Fragmented Nuclei (%) [11]: 37%
- Population Healthy Nuclei (%) [11]: 9%
- Population Hoechst High Intensity Objects (%) [11]: 15%
- Population Membrane Permeable-Phenotype (%) [11]: 46%
- Population Mitochondria Different-Phenotype (%) [11]: 46%
- Population Mitotic Cells (%) [11]: 16%
- Population Normal (%) [11]: 84%
- Population Pyknosed Nuclei (%) [11]: 52%
- Population Tubulin-Different-Phenotype (%) [11]: 61%
- Total Cell Count [11]: 181
- Population Apoptotic (%) [12]: 82%
- Population Fragmented Nuclei (%) [12]: 31%
- Population Healthy Nuclei (%) [12]: 19%
- Population Hoechst High Intensity Objects (%) [12]: 18%
- Population Membrane Permeable-Phenotype (%) [12]: 81%
- Population Mitochondria Different-Phenotype (%) [12]: 72%
- Population Mitotic Cells (%) [12]: 17%
- Population Normal (%) [12]: 81%
- Population Pyknosed Nuclei (%) [12]: 49%
- Population Tubulin-Different-Phenotype (%) [12]: 72%
- Total Cell Count [12]: 84
